# Measured values: ChEMBL document CHEMBL1152609, “Synthesis and pharmacological exploitation of clioquinol-derived copper-binding apoptosis inducers triggering reactive oxygen species generation and MAPK pathway activation” (2009)
# Active and inactive are the calls of the source. The rule behind the calls is not given here.
# Legend:
# HeLa [1] = assay: Growth inhibition of human HeLa cells after 48 hrs by MTT assay in presence of 100 uM ZnCl2; format: functional
# In short: (§1)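 Cells seeded at 5 × 10³/well and allowed 24 h to attach, then exposed to compound (DMSO stock) or vehicle for 48 h in 10% FBS DMEM at 37 °C, 5% CO₂. MTT (2 mg/mL in PBS) added for a further 2 h; formazan dissolved in DMSO and read at 570 nm. Inhibition = (1 − At/Ac) × 100. GI₅₀ interpolated from dose-response curves; mean ± SEM of 4–6 experiments; top concentration 40 μM.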
# [2] = Growth inhibition of human BT-483 cells after 48 hrs by MTT assay in presence of 10% FBS supplemented DMEM medium; format: functional; details: BT-483, 48 h; in short: as §1
# HeLa [3] = assay: Stimulation of reactive oxygen species in human HeLa cells at 3 uM in presence of 5 uM CuCl2 after 1 hr by dihydroethidium dye based fluorescence assay; format: functional, cell-based
# In short: (§2)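 HeLa cells grown in DMEM with 10% FBS, 2 mM glutamine, penicillin/streptomycin at 37 °C, 5% CO2. Compound given with CuCl2, with or without tempol 1 mM; 0.5% DMSO control, untreated blank. Dihydroethidium 5 µmol/L loaded 30 min, PBS wash, epifluorescence microscopy; four separate cultures, two to six coverslips each.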
# [4] = Growth inhibition of human CE81T cells after 48 hrs by MTT assay in presence of 10% FBS supplemented DMEM medium; format: functional; in short: as §1
# HeLa [5] = assay: Growth inhibition of human HeLa cells after 48 hrs by MTT assay in presence of 10 uM CuCl2; format: functional; in short: as §1
# HeLa [6] = assay: Growth inhibition of human HeLa cells after 48 hrs by MTT assay in presence of 10% FBS supplemented DMEM medium; format: functional; in short: as §1
# HeLa [7] = assay: Growth inhibition of human HeLa cells after 48 hrs by MTT assay in presence of 50 uM ZnCl2; format: functional; in short: as §1
# HeLa [8] = assay: Growth inhibition of human HeLa cells after 48 hrs by MTT assay in presence of 1 uM CuCl2; format: functional; in short: as §1
# HeLa [9] = assay: Growth inhibition of human HeLa cells after 48 hrs by MTT assay in presence of 50 uM CuCl2; format: functional; in short: as §1
# [10] = Growth inhibition of human SKHep cells after 48 hrs by MTT assay in presence of 10% FBS supplemented DMEM medium; format: functional; in short: as §1
# HeLa [11] = assay: Activation of ERK phosphorylation in human HeLa cells at 1 uM in presence of 10 uM CuCl2 after 48 hrs by Western blot; format: cell-based
# In short: (§3)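 HeLa cells grown in DMEM with 10% FBS, 2 mM glutamine and penicillin/streptomycin at 37 °C, 5% CO₂. Treated cells were lysed and the extracts run on Western blot. Membranes were blocked overnight at 4 °C in TBST/5% non-fat milk. Probed with phospho- and total ERK1/2, p38 and JNK antibodies, then anti-mouse or anti-rabbit IgG (1:10,000, 1 h, RT), with ECL detection.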
# HeLa [12] = assay: Induction of apoptosis in human HeLa cells assessed as accumulation at subG1 phase at 2 uM after 24 hrs using propidium iodide staining by flow cytometry; format: functional
# In short: (§4)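 HeLa cells exposed 24 h to test agent; controls were 0.5% DMSO and untreated cells. Optional additions were CuCl₂ 10 μM, tempol 1 mM or z-VAD. Cells were fixed in 80% ethanol and held at −20 °C. They were then stained 30 min at room temperature in the dark with PI 0.08 mg/mL, 0.1% Triton X-100 and RNase A 0.2 mg/mL in PBS. Subdiploid (sub-G1) fraction was quantified by flow cytometry as % of all events.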
# HeLa [13] = assay: Induction of apoptosis in human HeLa cells assessed as accumulation at subG1 phase at 1 uM after 24 hrs using propidium iodide staining by flow cytometry; format: functional; in short: as §4
# HeLa [14] = assay: Activation of ERK phosphorylation in human HeLa cells at 1 uM in presence of 10 uM CuCl2 after 24 hrs by Western blot; format: cell-based; in short: as §3
# [15] = target: T1, MAP kinase p38 (Homo sapiens) (UniProt O15264+Q15759+Q16539+P53778); assay: Activation of p38 phosphorylation in human HeLa cells at 1 uM in presence of 10 uM CuCl2 after 48 hrs by Western blot
# HeLa [16] = assay: Activation of ERK phosphorylation in human HeLa cells at 1 uM in presence of 10 uM CuCl2 after 48 hrs by Western blot
# [17] = target: T1, MAP kinase p38 (Homo sapiens); assay: Activation of p38 phosphorylation in human HeLa cells at 1 uM in presence of 10 uM CuCl2 after 24 hrs by Western blot; format: cell-based; in short: as §3
# [18] = Activation of JNK phosphorylation in human HeLa cells at 1 uM in presence of 10 uM CuCl2 after 48 hrs by Western blot
# HeLa [19] = assay: Stimulation of reactive oxygen species in human HeLa cells at 1 uM in presence of 5 uM CuCl2 after 1 hr by dihydroethidium dye based fluorescence assay; format: functional, cell-based; in short: as §2
# [20] = Activation of JNK phosphorylation in human HeLa cells at 1 uM in presence of 10 uM CuCl2 after 24 hrs by Western blot; format: cell-based; in short: as §3
# [21] = target: T1, MAP kinase p38 (Homo sapiens); assay: Activation of p38 phosphorylation in human HeLa cells at 1 uM in presence of 10 uM CuCl2 after 24 hrs by Western blot
# HeLa [22] = assay: Induction of apoptosis in human HeLa cells assessed as accumulation at subG1 phase at 1 uM in presence of 10 uM CuCl2 and 10 uM caspase inhibitor z-VAD after 24 hrs using propidium iodide staining by flow cytometry; format: functional; in short: as §4
# HeLa [23] = assay: Induction of apoptosis in human HeLa cells assessed as accumulation at subG1 phase at 1 uM in presence of 10 uM CuCl2 and 1 mM tempol after 24 hrs using propidium iodide staining by flow cytometry; format: functional; in short: as §4
# [24] = Activation of JNK phosphorylation in human HeLa cells at 1 uM in presence of 10 uM CuCl2 after 24 hrs by Western blot
# HeLa [25] = assay: Activation of ERK phosphorylation in human HeLa cells at 1 uM in presence of 10 uM CuCl2 after 24 hrs by Western blot
# HeLa [26] = assay: Induction of apoptosis in human HeLa cells assessed as accumulation at subG1 phase at 1 uM in presence of 10 uM CuCl2 after 24 hrs using propidium iodide staining by flow cytometry; format: functional; in short: as §4
# [27] = target: T1, MAP kinase p38 (Homo sapiens); assay: Activation of p38 phosphorylation in human HeLa cells at 1 uM in presence of 10 uM CuCl2 after 48 hrs by Western blot; format: cell-based; in short: as §3
# [28] = Activation of JNK phosphorylation in human HeLa cells at 1 uM in presence of 10 uM CuCl2 after 48 hrs by Western blot; format: cell-based; in short: as §3
# CE81T = assay: Growth inhibition of human CE81T cells at 40 uM after 48 hrs by MTT assay in presence of 10% FBS supplemented DMEM medium; format: functional, cell-based; in short: as §1
# BT-483 = assay: Growth inhibition of human BT-483 cells at 40 uM after 48 hrs by MTT assay in presence of 10% FBS supplemented DMEM medium; format: functional, cell-based; in short: as §1
# SKHep = assay: Growth inhibition of human SKHep cells at 40 uM after 48 hrs by MTT assay in presence of 10% FBS supplemented DMEM medium; format: functional, cell-based; in short: as §1
Compound,GI50 (HeLa [1]),GI50 [2],GI50 [4],GI50 (HeLa [5]),GI50 (HeLa [6]),GI50 (HeLa [7]),GI50 (HeLa [8]),GI50 (HeLa [9]),GI50 [10],other results
Oc1c(CN2CCCCC2)ccc2cccnc12,12.9 µM,26.9 µM,16.7 µM,0.58 µM,14.5 µM,8.5 µM,3 µM,0.35 µM,16.6 µM,Activity (HeLa [3]): Active
Cc1ccc(S(=O)(=O)N2CCN(Cc3cc([N+](=O)[O-])c4cccnc4c3O)CC2)cc1,0.26 µM,1.9 µM,5.9 µM,0.25 µM,0.71 µM,0.48 µM,0.65 µM,0.06 µM,14.6 µM,Activity (HeLa [11]): Active; Activity (HeLa [12]): 18.57%; Activity (HeLa [13]): 6.77%; Activity (HeLa [14]): Active; Activity [15]: Active; Activity (HeLa [16]): Active; Activity [17]: Active; Activity [18]: Active; Activity (HeLa [19]): Active; Activity [20]: Active; Activity [21]: Active; Activity (HeLa [22]): 1.58%; Activity (HeLa [23]): 1.34%; Activity [24]: Active; Activity (HeLa [25]): Active; Activity (HeLa [26]): 17.5%; Activity [27]: Active; Activity [28]: Active
Oc1c(CN2CCCCC2)ccc2ccccc12,44.5 µM,,,22.8 µM,25.5 µM,34 µM,30.7 µM,48.8 µM,,GI50 (CE81T): inactive; GI50 (BT-483): inactive; GI50 (SKHep): inactive
